High-throughput results from PubChem.
Compounds with a hit are over-represented: about 1.9% of the library has one in this group of screens.
Tb MetRS inh: T. brucei MetRS inhibitors, primary screen, biochemical, luminescence; methionyl-tRNA synthetase (Trypanosoma brucei brucei); purified T. brucei MetRS, ATP depletion, Kinase-Glo luminescence; inhibition, % at 11.9 µM; 360,000 tested, 0.4% active; AID 624268, 2012;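 active = inhibition above a per-plate cutoff of the control wells' mean inhibition plus 3 SD, cut at about 5.5% in these data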;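 note: 0% = DMSO wells median and 100% = median of wells with control inhibitor compound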
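Material: T. brucei methionyl-tRNA synthetase, purified; reagent: substrates ATP, L-methionine and bulk Escherichia coli tRNA; dosing: 11.9 µM single point; timing: 15 min plus 2 h at 25 °C; detection: luminescence of leftover ATP; evaluation: % inhibition; control set: DMSO-only wells as low control; replicates: singlicate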
DAGLB inh: DAGLB lipase inhibitors, primary screen, biochemical, fluorescence, HTS | inhibition, % at 5.17 µM | HEK293T DAGLB membrane lysate, EnzChek fluorogenic substrate | Diacylglycerol lipase-beta (Homo sapiens), Q8NCG7 | 340,000 tested, 0.059% active; in the data active = inhibition above about 34%;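 note: 0% = enzyme with vehicle and 100% = wells lacking enzyme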
PLCb3 inh: human PLC-beta3 inhibitors, primary screen, biochemical, fluorescence; Purified PLC-beta3, fluorogenic substrate; AID 720704, 2013; inhibition, % at 12.2 µM; 370,000 tested, 0.18% active; 1-phosphatidylinositol 4,5-bisphosphate phosphodiesterase beta-3 (Homo sapiens), Q01970; in the data active = inhibition above about 11%;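 note: 0% = median of compound wells on plate and 100% = full blocker control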
Target sequence (Q01970 whole entry, looked up): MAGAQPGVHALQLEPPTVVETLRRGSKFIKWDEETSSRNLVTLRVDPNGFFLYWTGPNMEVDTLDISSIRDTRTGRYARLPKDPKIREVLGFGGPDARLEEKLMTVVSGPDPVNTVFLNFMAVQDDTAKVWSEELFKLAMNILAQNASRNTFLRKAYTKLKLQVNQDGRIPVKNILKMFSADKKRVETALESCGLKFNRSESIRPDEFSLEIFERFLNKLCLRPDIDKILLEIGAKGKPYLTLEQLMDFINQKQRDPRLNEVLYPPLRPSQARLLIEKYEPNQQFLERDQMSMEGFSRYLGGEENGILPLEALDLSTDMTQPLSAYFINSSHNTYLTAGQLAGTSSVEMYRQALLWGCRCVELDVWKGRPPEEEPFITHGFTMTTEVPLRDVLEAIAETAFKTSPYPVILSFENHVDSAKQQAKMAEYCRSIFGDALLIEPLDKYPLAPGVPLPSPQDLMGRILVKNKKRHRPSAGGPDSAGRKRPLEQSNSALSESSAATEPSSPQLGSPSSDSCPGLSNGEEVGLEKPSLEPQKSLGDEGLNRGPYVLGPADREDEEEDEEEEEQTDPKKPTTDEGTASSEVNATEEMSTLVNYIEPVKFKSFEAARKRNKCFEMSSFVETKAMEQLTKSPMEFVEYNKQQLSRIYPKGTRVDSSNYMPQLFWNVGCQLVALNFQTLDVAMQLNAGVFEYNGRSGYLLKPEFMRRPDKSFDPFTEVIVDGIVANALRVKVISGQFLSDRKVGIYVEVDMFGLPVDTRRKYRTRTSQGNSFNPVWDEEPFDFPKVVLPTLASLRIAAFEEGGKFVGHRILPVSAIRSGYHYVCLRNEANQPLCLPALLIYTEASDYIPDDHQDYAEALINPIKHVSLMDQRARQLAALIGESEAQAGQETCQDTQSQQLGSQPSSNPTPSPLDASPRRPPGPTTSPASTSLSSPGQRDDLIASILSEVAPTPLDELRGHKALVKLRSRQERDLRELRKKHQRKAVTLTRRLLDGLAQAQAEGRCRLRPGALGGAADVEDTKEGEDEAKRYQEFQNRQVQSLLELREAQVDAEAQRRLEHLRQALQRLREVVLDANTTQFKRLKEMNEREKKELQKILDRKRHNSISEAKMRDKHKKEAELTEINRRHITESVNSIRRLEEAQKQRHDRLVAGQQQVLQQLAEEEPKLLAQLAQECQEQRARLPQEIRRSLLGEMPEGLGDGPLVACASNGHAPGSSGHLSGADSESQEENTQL
PLCg1 inh: PLC-gamma1 enzyme inhibitors, primary screen, biochemical, fluorescence, purified enzyme; 1-phosphatidylinositol 4,5-bisphosphate phosphodiesterase gamma-1 (Homo sapiens), P19174; fluorogenic substrate; inhibition, % at 12.2 µM; 370,000 tested, 0.84% active; AID 720700, 2013; in the data active = inhibition above about 9.5%
sPLA2-III inh: human group III sPLA2 inhibitors, primary screen, biochemical, QFRET, BODIPY PC-A2 liposome substrate. inhibition, % at 12.2 µM. Group 3 secretory phospholipase A2 (Homo sapiens), Q9NZ20. QFRET BODIPY PC-A2 liposome hydrolysis, fluorescence. 370,000 tested, 0.56% active. AID 743126, 2013;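 active = inhibition above mean plus 3 SD of compounds lying within the high and low control bounds, cut at about 19% in these data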;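 note: 0% = median of test compound wells and 100% = no enzyme DMSO wells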
hGIII sPLA2 conf: human group III sPLA2 inhibitors, confirmation, biochemical, QFRET, triplicate | shares compounds with sPLA2-III inh | recombinant hGIII-sPLA2, BODIPY PC-A2 QFRET fluorescence | inhibition, % at 12.2 µM | 2,000 tested, 34% active | AID 743280, 2014;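 active = mean inhibition across triplicates above the hit cutoff set in the earlier primary screen, cut at about 19% in these data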;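 note: 0% = enzyme with DMSO and 100% = DMSO wells lacking enzyme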
BODIPY interf: 535nm fluorescence optical interference, confirmation, artefact control for HGIII-sPLA2 inhibitor project, biochemical, QFRET; BODIPY FL product fluorescence interference; shares compounds with sPLA2-III inh; inhibition, % at 12.2 µM; 2,000 tested, 8.5% active; AID 743282, 2014;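 active = average inhibition above the solvent-only control mean plus 3 SD, cut at about 6% in these data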;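 note: 0% = DMSO with substrate plus product and 100% = DMSO with substrate alone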
535nm interf DR: 535nm fluorescence optical interference, dose response, artefact control for HGIII-sPLA2 inhibitor project, biochemical, QFRET | shares compounds with sPLA2-III inh | BODIPY FL product fluorescence interference, cell-free | IC50, µM | 240 tested, under 10 active;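 active = IC50 at or below 10 µM; inactive = IC50 above 10 µM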
* hit, by the source's call; i = inactive; . = not tested or not shown.

SMILES	Tb MetRS inh	DAGLB inh	PLCb3 inh	PLCg1 inh	sPLA2-III inh	hGIII sPLA2 conf	BODIPY interf	others
O=C(/C=C/c1cccnc1)c1ccc(O)cc1	-0.2	0.7	-5.1	2.4	22.3*	3.6	-6.9
CCOc1ccc(NC(=O)/C=C/c2ccc(OC)cc2)c([N+](=O)[O-])c1	-0.1	-0.9	2.0	2.3	25.6*	-2.1	-4.8
CN(C)c1ccc(NC(=O)Nc2nc(C(N)C3CCCCC3)cs2)cc1 (stereo not given)	-0.2	.	-9.3	-1.2	20.3*	23.4*	-7.3
Nc1nc2c(ncn2[C@@H]2O[C@H](C(=O)NCC(c3ccccc3)c3ccccc3)[C@@H](O)[C@H]2O)c(=O)[nH]1	.	.	-1.2	2.1	13.8	.	.
COCCN1CC(=O)N2C(c3cccc(C)c3)c3[nH]c4ccccc4c3C[C@H]2C1=O (stereo not given in full)	3.9	-0.6	-13.3	-3.7	4.4	.	.
O=C(NCC1CCCO1)C(=O)NCC(c1ccco1)N1CCN(c2ccc(F)cc2)CC1 (stereo not given)	0.2	-1.9	0.0	0.5	21.5*	3.0	-17.7
Cc1cc(C(=O)NNC(=S)NC2CCCCC2)cs1	-0.2	4.2	3.3	-2.4	25.4*	37.0*	1.7	535nm interf DR=>122
COC(=O)Cc1nnn2c1[C@@H](C)[C@@H](c1ccccc1Br)OC[C@H](C)C2	.	.	2.5	-0.3	-1.4	.	.
Cc1[nH]nc2c1C(c1ccc(F)cc1)N(Cc1ccccc1)C2=O (stereo not given)	.	.	-4.0	0.9	-3.2	.	.
CCOC(=O)NN1C(=O)c2ccccc2NC1c1ccc(N(C)C)cc1 (stereo not given)	0.0	-2.3	-289.3	-271.0	-5.0	.	.
Clc1cccc(Cl)c1CSc1nnc2ccccn12	0.1	3.1	-7.7	-4.9	19.2*	0.7	-1.1
CCOC(=O)N1CCN(C(=O)CCCn2c(=O)[nH]c3ccccc3c2=O)CC1	-0.4	3.3	3.5	2.2	5.7	.	.
CCOc1cc(NC(=S)NCc2ccccc2)c(OCC)cc1NC(=O)C(C)C	-0.5	-5.6	-4.3	4.8	20.1*	28.7*	-5.7	535nm interf DR=>122
Cc1cccc2sc(NNC(=O)c3cc(-c4cccs4)nc4ccccc34)nc12	0.0	6.8	-130.4	-125.1	49.5*	49.1*	8.8*
COC(=O)C1CC(=O)c2sccc2C1 (stereo not given)	-1.0	-0.9	0.8	6.2	20.4*	0.5	-3.9
O=C(NNC(=S)NC1CCCCC1)c1ccccc1O	0.0	5.8	-19.4	-10.0	44.3*	43.6*	-0.5	535nm interf DR=>122
O=C(Nc1nc(-c2ccccc2)c(-c2ccccc2)s1)c1ccc(S(=O)(=O)N2CCCCC2)cc1	-0.6	2.0	1.4	-2.3	23.0*	-7.8	2.5
CCCOc1ccc(/C=N/Nc2ccccc2[N+](=O)[O-])c(O)c1	0.1	7.9	0.5	2.2	6.7	.	.
O=C(Nc1ccccc1OC(F)F)c1oc2ccccc2c1COc1ccccc1	-1.3	-4.2	-2.7	0.7	24.7*	3.9	-13.2
CCc1ccc(CCNC(=O)OC2CC3CC2[C@H]2CCCCN2[C@H]3Cc2ccccc2)cc1 (stereo not given in full)	.	.	-4.7	-1.0	4.2	.	.
CC(C)N1CCCCC(NC(=O)c2ccccc2)C1=O (stereo not given)	.	.	1.3	8.5	22.1*	-0.4	-4.9
COC(=O)N1Cc2ccnnc2CC1c1ccccc1-c1ccc(OC)cc1 (stereo not given)	.	.	-0.1	0.8	9.8	.	.
CCCCOC(=O)Nc1ccccc1C(=O)N1CCCC1	-0.6	-2.6	-7.1	-9.6	21.7*	1.8	-9.3
CCOc1ccc(C(Nc2cccnc2)c2cc(Cl)c3cccnc3c2O)cc1 (stereo not given)	0.2	1.1	-15.5	-20.8	23.6*	16.5	2.6
